Laboratory results: article PMC6018888 (Drug Design, Development and Therapy, 2018)

Assay: Verinurad plasma pharmacokinetics, Phase I single and multiple dose study
Format: in vivo, human
Conditions: for GMR AUC0–24 (day 6/day 1) / GMR AUC0–∞ (day 6/day 1) / GMR Cmax (day 6/day 1): fed (day 6) vs fasted (day 1); for Tmax: median (range); for AUC(0-t): AUC0–24, Japanese subjects; for half-life: t1/2, Japanese subjects
How it was run: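 Oral modified-release tablets were given once as a single dose on day 1 (fasted overnight ≥10 h) and day 6 (after a moderate-fat breakfast), then daily fed through day 12. Serial plasma was sampled to 72 h on days 1 and 12, to 24 h on day 6, and predose on days 8–11. Samples were stored at −70°C. Cmax and AUC0–24 came from noncompartmental analysis, with comparisons as geometric mean ratios.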

[1] = Japanese subjects, 2.5 mg single dose
[2] = Japanese subjects, 5 mg single dose
[3] = Japanese subjects, 10 mg single dose
[4] = Japanese subjects, 15 mg single dose
[5] = Japanese subjects, across the dose groups 2.5–15 mg, fed vs fasted
[6] = male, human, plasma, oral, 5 mg, 5 mg once daily multiple doses, fed, day 12, geometric mean (95% CI)
[7] = male, human, plasma, oral, 10 mg, 10 mg once daily multiple doses, fed, day 12, geometric mean (95% CI)
[8] = male, human, plasma, oral, 15 mg, 15 mg once daily multiple doses, fed, day 12, geometric mean (95% CI)
[9] = multiple verinurad 10 mg doses, fed

Which results are given for CC(C)(Sc1ccncc1-c1ccc(C#N)c2ccccc12)C(=O)O [verinurad]?
AUC0–24 GMR, % (95% CI), Japanese/non-Asian (10 mg multiple dose, fed): 123 (93.0–162) %; AUC0–24 GMR, % (95% CI), Japanese/non-Asian, bodyweight normalized to 70 kg (10 mg multiple dose, fed): 96.9 (77.4–121) %; Cmax GMR, % (95% CI), Japanese/non-Asian (10 mg multiple dose, fed): 138 (112–171) %; Cmax GMR, % (95% CI), Japanese/non-Asian, bodyweight normalized to 70 kg (10 mg multiple dose, fed): 109 (94.4–126) %; AUC0–24 GMR, % (95% CI), Japanese/non-Asian (10 mg single dose, fasted): 134 (111–161) %; AUC0–24 GMR, % (95% CI), Japanese/non-Asian, bodyweight normalized to 70 kg (10 mg single dose, fasted): 106 (84.5–132) %; Cmax GMR, % (95% CI), Japanese/non-Asian (10 mg single dose, fasted): 199 (167–237) %; Cmax GMR, % (95% CI), Japanese/non-Asian, bodyweight normalized to 70 kg (10 mg single dose, fasted): 157 (132–187) %; AUC0–24 GMR, % (95% CI), Japanese/non-Asian (10 mg single dose, fed): 176 (137–227) %; AUC0–24 GMR, % (95% CI), Japanese/non-Asian, bodyweight normalized to 70 kg (10 mg single dose, fed): 139 (114–170) %; Cmax GMR, % (95% CI), Japanese/non-Asian (10 mg single dose, fed): 142 (107–189) %; Cmax GMR, % (95% CI), Japanese/non-Asian, bodyweight normalized to 70 kg (10 mg single dose, fed): 112 (88.5–143) %; GMR AUC0–24 (day 6/day 1) [1]: 146 (101–211) %; GMR AUC0–∞ (day 6/day 1) [1]: 131 (82.9–208) %; GMR Cmax (day 6/day 1) [1]: 116 (105–128) %; Rac, accumulation ratio (day 12/day 6), AUC0–24 (Japanese subjects, 2.5 mg, fed): 1.06 (0.672–1.68); Tmax (Japanese subjects, 5 mg once daily multiple doses, fed, day 12): 4.00 (2.00–10.0) h; GMR AUC0–24 (day 6/day 1) [2]: 185 (121–283) %; GMR AUC0–∞ (day 6/day 1) [2]: 173 (108–278) %; GMR Cmax (day 6/day 1) [2]: 126 (89.1–179) %; Rac, accumulation ratio (day 12/day 6), Cmax (Japanese subjects, 5 mg, fed): 1.24 (1.01–1.53); AUC0–24 (Japanese subjects, 10 mg single dose, fasted, day 1, geometric mean (95% CI)): 93.4 (74.2–118) ng·h/mL; GMR AUC0–24 (day 6/day 1) [3]: 209 (172–253) %; GMR AUC0–∞ (day 6/day 1) [3]: 197 (181–215) %; GMR Cmax (day 6/day 1) [3]: 99.7 (85.1–117) %; Rac, accumulation ratio (day 12/day 6), AUC0–24 (Japanese subjects, 10 mg, fed): 0.886 (0.679–1.16); Rac, accumulation ratio (day 12/day 6), Cmax (Japanese subjects, 10 mg, fed): 1.14 (0.774–1.64); AUC0–24 (Japanese subjects, 15 mg single dose, fed, day 6, geometric mean (95% CI)): 239 (137–416) ng·h/mL; GMR AUC0–24 (day 6/day 1) [4]: 107 (89.1–128) %; GMR AUC0–∞ (day 6/day 1) [4]: 100 (83.1–120) %; GMR Cmax (day 6/day 1) [4]: 112 (90.6–139) %; Rac, accumulation ratio (day 12/day 6), AUC0–24 (Japanese subjects, 15 mg, fed): 1.20 (0.979–1.46); Rac, accumulation ratio (day 12/day 6), Cmax (Japanese subjects, 15 mg, fed): 1.09 (0.823–1.44); effect of moderate-fat meal on plasma AUC0–∞ (increase) [5]: 0%–97%; effect of moderate-fat meal on plasma Cmax (increase) [5]: 0%–26%; AUC0–24 (Japanese, 10 mg single dose, fasted, geometric least square mean): 93.4 ng·h/mL; Cmax (Non-Asian, 10 mg single dose, fed, geometric least square mean): 15.4 ng/mL; AUC(0-t) [6]: 80.9 ng·h/mL; Cmax (male, human, plasma, oral, 5 mg, Cmax, Japanese subjects, 5 mg once daily multiple doses, fed, day 12, geometric mean (95% CI)): 11.5 ng/mL; half-life [6]: 471 min; AUC(0-t) [7]: 173 ng·h/mL; Cmax (male, human, plasma, oral, 10 mg, Cmax, Japanese subjects, 10 mg once daily multiple doses, fed, day 12, geometric mean (95% CI)): 24.9 ng/mL; Tmax (male, human, plasma, oral, 10 mg, Tmax, Japanese subjects, 10 mg once daily multiple doses, fed, day 12): 4.5 h; half-life [7]: 416 min; AUC(0-t) [8]: 286 ng·h/mL; Cmax (male, human, plasma, oral, 15 mg, Cmax, Japanese subjects, 15 mg once daily multiple doses, fed, day 12, geometric mean (95% CI)): 41.5 ng/mL; half-life [8]: 587 min; AUC higher in Japanese vs non-Asian subjects [9]: 23%; Cmax higher in Japanese vs non-Asian subjects [9]: 38%
